Assay results reported in ChEMBL document CHEMBL1671788, “Discovery, synthesis, and structure-activity relationship development of a series of N-(4-acetamido)phenylpicolinamides as positive allosteric modulators of metabotropic glutamate receptor 4 (mGlu(4)) with CNS exposure in rats” (J Med Chem, 2011).

How the values were obtained:
[1] = molecular target: T1, Metabotropic glutamate receptor 4 (Homo sapiens, UniProt Q14833); assay: Positive allosteric modulation of human mGluR4 expressed in CHO cells coexpressing Gqi5 assessed as calcium mobilization relative to PHCCC; type: functional, cell-based
Method in brief: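 CHO cells stably expressing human mGlu4 with Gqi5 were plated at 30,000 cells/well and grown overnight. Cells were loaded with 1 µM Fluo-4 AM for 45 min at 37 °C in HBSS/HEPES/2.5 mM probenecid buffer. […] Ca2+ fluorescence was read (ex 470, em 540 nm). Curves were fitted with a four-parameter logistic; ≥3 independent runs in triplicate.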

[2] = molecular target: T1, Metabotropic glutamate receptor 4; assay: Positive allosteric modulation of human mGluR4 expressed in CHO cells coexpressing Gqi5 assessed as calcium mobilization; type: functional, cell-based
[3] = molecular target: Metabotropic glutamate receptor 4 (Rattus norvegicus) (UniProt P31423); assay: Positive allosteric modulation of rat mGluR4 expressed in CHO cells coexpressing Gqi5 assessed as calcium mobilization relative to PHCCC; type: functional, cell-based
[4] = molecular target: Metabotropic glutamate receptor 4 (Rattus norvegicus, UniProt P31423); assay: Positive allosteric modulation of rat mGluR4 expressed in CHO cells coexpressing Gqi5 assessed as calcium mobilization; type: functional, cell-based
[5] = molecular target: Metabotropic glutamate receptor 4 (Rattus norvegicus) (UniProt P31423); assay: Positive allosteric modulation of rat mGluR4 expressed in CHO cells coexpressing Gqi5 assessed as potentiation of glutamate-induced calcium mobilization; type: functional, cell-based
Cytochrome P450 3A4 = Cytochrome P450 3A4 (Homo sapiens, UniProt P08684); assay: Inhibition of human CYP3A4
Method in brief: (§1)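 Human liver microsomes (final 0.1 mg/mL) in 0.1 M potassium phosphate, pH 7.4, with a probe cocktail: phenacetin 10 µM (1A2), diclofenac 5 µM (2C9), dextromethorphan 5 µM (2D6) and midazolam 2 µM (3A4). Compound at 100 nM–30 µM final, in duplicate, preincubated 15 min at 37 °C. NADPH (1 mM) reaction ran 8 min, was quenched with cold acetonitrile, and read by LC/MS/MS (MRM). IC50 determined.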

Cytochrome P450 1A2 = molecular target: T2, Cytochrome P450 1A2 (Homo sapiens, UniProt P05177); assay: Inhibition of human CYP1A2; method in brief: as §1
T2 sequence (P05177 whole entry): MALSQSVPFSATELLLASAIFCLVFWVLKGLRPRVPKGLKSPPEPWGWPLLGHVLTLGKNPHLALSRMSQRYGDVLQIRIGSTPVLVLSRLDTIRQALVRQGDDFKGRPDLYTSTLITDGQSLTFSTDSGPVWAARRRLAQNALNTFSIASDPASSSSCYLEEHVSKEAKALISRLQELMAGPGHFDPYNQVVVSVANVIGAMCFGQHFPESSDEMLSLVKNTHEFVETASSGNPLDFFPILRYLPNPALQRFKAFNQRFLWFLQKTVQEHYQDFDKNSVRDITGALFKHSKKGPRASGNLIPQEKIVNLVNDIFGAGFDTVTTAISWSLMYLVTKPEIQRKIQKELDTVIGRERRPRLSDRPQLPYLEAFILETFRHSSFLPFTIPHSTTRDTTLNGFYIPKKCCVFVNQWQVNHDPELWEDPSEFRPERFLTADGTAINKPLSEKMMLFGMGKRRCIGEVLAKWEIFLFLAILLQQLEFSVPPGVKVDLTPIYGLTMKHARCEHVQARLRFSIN

Plasma [6] = assay: Cmax in Sprague-Dawley rat plasma at 10 mg/kg, sc; type: ADME, organism-based; parameters: dose 10 mg/kg, route subcutaneous; settings: in vivo
Method in brief: (§2)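 Rats dosed subcutaneously at 10 mg/kg as a 10% tween 80 microsuspension. […] In vivo samples were quantified by LC/MS/MS (ESI, positive-mode MRM) after gradient elution on a C18 column.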

Cytochrome P450 2D6 = Cytochrome P450 2D6 (Homo sapiens, UniProt P10635); assay: Inhibition of human CYP2D6; method in brief: as §1
[7] = Plasma protein binding in Sprague-Dawley rat; type: ADME, cell-free; settings: read-out: PPB
Method in brief: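 Equilibrium dialysis of compound spiked into rat plasma against 25 mM phosphate buffer, pH 7.4. Dialysis ran 4 h at 37 °C with shaking. Both chambers were matrix-matched, extracted with cold acetonitrile and quantified by LC/MS/MS. Triplicate within one plate.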

[8] = AUC in Sprague-Dawley rat plasma at 10 mg/kg, sc; type: ADME, organism-based; parameters: dose 10 mg/kg, route subcutaneous
in vivo = settings: Sprague-Dawley, rat, sc, 10 mg/kg
Plasma [9] = assay: AUC in Sprague-Dawley rat brain at 10 mg/kg, sc; type: ADME, organism-based; parameters: dose 10 mg/kg, route subcutaneous; settings: in vivo
Cytochrome P450 2C9 = Cytochrome P450 2C9 (Homo sapiens, UniProt P11712); assay: Inhibition of human CYP2C9; method in brief: as §1
[10] = Cmax in Sprague-Dawley rat brain at 10 mg/kg, sc; type: ADME, organism-based; parameters: dose 10 mg/kg, route subcutaneous; method in brief: as §2

Chain of Metabotropic glutamate receptor 4 (Rattus norvegicus) (P31423 whole entry): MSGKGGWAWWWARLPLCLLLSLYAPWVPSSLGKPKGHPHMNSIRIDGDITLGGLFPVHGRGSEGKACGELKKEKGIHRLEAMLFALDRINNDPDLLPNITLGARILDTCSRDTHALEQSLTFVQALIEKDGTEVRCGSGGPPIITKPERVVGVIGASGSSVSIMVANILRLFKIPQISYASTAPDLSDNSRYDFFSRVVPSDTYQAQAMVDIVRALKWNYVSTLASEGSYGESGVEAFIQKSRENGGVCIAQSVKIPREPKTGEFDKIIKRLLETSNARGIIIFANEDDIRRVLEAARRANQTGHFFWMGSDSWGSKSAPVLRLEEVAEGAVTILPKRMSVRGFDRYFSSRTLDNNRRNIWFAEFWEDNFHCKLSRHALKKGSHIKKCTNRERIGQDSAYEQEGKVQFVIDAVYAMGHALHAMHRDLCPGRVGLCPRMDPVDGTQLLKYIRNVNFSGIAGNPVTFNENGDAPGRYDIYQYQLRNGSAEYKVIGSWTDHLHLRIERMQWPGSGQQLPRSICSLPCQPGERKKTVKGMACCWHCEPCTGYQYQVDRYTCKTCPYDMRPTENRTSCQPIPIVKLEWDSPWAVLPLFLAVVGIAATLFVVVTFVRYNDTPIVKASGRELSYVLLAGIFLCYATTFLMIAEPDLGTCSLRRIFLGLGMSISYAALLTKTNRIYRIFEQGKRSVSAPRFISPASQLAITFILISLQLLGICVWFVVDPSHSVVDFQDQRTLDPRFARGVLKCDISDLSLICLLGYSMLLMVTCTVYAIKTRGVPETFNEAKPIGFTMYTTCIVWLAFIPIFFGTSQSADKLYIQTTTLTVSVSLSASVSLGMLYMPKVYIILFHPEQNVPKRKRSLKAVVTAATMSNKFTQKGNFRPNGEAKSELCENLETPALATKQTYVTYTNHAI
Chain of Metabotropic glutamate receptor 4 (Rattus norvegicus, UniProt P31423) (P31423 whole entry): as above
T1 sequence (Q14833 whole entry): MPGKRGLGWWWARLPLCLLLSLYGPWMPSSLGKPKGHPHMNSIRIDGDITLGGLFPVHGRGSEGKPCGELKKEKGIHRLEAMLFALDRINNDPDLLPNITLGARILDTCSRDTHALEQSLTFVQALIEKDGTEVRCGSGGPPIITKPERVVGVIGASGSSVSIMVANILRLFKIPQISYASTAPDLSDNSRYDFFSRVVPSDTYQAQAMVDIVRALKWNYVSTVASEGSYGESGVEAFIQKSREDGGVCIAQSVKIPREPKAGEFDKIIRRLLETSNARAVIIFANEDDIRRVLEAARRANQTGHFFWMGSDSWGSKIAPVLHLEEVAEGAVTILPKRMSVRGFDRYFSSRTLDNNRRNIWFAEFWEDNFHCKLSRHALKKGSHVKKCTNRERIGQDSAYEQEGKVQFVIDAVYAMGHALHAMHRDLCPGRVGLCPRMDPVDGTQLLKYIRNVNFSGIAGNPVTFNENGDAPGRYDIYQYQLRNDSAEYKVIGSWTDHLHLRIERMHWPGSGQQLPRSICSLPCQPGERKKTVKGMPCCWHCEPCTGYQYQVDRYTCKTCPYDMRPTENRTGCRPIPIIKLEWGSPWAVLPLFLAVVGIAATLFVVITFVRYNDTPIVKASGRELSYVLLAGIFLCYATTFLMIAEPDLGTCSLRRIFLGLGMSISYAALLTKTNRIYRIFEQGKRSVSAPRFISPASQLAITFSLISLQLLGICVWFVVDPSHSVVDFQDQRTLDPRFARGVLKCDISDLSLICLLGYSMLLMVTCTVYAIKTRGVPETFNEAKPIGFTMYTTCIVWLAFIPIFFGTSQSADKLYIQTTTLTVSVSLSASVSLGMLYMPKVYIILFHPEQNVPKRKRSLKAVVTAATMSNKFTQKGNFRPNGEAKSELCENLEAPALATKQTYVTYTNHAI
Chain of Cytochrome P450 2D6 (P10635 whole entry): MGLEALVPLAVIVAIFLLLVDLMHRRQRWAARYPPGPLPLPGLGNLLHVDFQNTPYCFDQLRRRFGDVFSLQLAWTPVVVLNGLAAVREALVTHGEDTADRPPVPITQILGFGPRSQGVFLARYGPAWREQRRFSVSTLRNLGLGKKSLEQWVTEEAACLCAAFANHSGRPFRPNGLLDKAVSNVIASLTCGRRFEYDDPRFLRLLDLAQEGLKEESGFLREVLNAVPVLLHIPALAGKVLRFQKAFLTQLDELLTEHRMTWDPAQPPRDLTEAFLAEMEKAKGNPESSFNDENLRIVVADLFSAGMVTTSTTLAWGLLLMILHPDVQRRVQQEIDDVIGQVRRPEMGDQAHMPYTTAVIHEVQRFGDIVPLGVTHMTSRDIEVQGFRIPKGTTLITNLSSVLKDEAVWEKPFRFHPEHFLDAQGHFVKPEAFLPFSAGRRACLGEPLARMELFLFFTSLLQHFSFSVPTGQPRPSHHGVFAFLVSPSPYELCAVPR
Chain of Cytochrome P450 3A4 (P08684 whole entry): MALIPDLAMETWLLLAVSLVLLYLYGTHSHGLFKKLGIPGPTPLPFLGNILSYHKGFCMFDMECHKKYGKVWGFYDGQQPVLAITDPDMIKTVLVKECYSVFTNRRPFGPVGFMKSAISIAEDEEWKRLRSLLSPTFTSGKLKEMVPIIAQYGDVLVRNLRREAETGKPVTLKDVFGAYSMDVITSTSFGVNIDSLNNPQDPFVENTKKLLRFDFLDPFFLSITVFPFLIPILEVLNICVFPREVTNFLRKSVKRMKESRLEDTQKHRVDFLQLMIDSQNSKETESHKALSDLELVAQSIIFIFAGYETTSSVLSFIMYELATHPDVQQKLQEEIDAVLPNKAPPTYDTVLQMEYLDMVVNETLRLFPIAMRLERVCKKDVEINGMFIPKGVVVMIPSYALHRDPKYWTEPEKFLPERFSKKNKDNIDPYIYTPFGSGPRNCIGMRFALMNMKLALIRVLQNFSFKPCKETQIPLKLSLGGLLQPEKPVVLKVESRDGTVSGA
Chain of Cytochrome P450 2C9 (P11712 whole entry): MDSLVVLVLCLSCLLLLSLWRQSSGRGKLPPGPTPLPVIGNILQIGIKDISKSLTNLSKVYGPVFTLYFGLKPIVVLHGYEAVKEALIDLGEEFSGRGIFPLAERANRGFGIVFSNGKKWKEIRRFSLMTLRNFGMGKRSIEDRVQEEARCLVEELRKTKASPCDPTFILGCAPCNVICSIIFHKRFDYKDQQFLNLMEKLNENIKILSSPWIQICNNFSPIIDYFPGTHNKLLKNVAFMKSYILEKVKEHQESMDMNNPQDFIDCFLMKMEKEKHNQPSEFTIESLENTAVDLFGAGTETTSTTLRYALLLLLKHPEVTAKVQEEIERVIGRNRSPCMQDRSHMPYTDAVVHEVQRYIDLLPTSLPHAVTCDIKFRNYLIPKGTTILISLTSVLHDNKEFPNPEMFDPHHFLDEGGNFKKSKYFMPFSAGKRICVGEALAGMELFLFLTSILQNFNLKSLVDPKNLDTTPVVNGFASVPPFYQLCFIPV

Row | SMILES | Activity [1] [%] | Activity [3] [%] | EC50 ([4]; read-out: EC50) [µM] | EC50 ([2]; read-out: EC50) [µM] | also measured
1 | COc1cc(NC(=O)C2CCCO2)ccc1NC(=O)c1ccccc1Cl (stereo not drawn) | 21.3 | 27.1 | > 10 | – | EC50 ([2]; cho): Not Active
2 | O=C(Nc1ccc(NC(=O)c2ccc(F)cc2Cl)c(Cl)c1)c1ccccn1 | 61.1 | 119 | 0.169 | 0.114 | fold change (FC) [5]: 6.7
3 | O=C(Nc1ccc(NC(=O)c2ccccc2Cl)c(C(F)(F)F)c1)c1ccccn1 | 69.5 | 102 | 2.36 | 2.09 | –
4 | COc1cc(NC(=O)c2ccc(Br)o2)ccc1NC(=O)c1ccccc1Cl | 87 | 125 | 1 | 1.44 | –
5 | COc1cc(NC(=O)c2ccco2)ccc1NC(=O)c1ccccc1Cl | 62.7 | 122 | 1.01 | 0.977 | –
6 | CC(C)C(=O)Nc1ccc(NC(=O)c2ccccn2)cc1Cl | 60 | 109 | 4.82 | 4.27 | –
7 | COc1cc(NC(=O)c2cnccn2)ccc1NC(=O)c1ccccc1Cl | 74.3 | 112 | 1.12 | 1.78 | –
8 | COc1ccccc1C(=O)Nc1ccc(NC(=O)c2ccccn2)cc1Cl | 16.4 | 19 | – | – | EC50 ([2]; cho): Not Active; EC50 ([4]; cho): Not Active
9 | O=C(Nc1ccc(NC(=O)c2ccccc2Cl)c(F)c1)c1ccccn1 | 59.7 | 91.4 | – | – | fold change (FC) [5]: 4.6
10 | COc1cc(NC(=O)c2cccs2)ccc1NC(=O)c1ccccc1Cl | 63.4 | 96.7 | – | – | –
11 | O=C(Nc1ccc2c(ccn2C(=O)c2ccc(F)cc2Cl)c1)c1ccccn1 | 71.7 | 104 | 1.66 | 1.42 | –
12 | Cc1ccccc1C(=O)Nc1ccc(NC(=O)c2ccccn2)cc1Cl | 72.5 | 123 | 0.915 | 0.958 | INH (Cytochrome P450 3A4): > 30 µM; INH (Cytochrome P450 1A2): > 10 µM; Cmax (Plasma [6]): 219.2 ng/mL; fold change (FC) [5]: 9.6; INH (Cytochrome P450 2D6): 12 µM; fraction unbound [7]: < 0.005; AUC(0-t) [8]: 766 ng·h/mL; Tmax (in vivo): 30 min; AUC (Plasma [9]): 155.4 ng·h/g; INH (Cytochrome P450 2C9): 14.1 µM; Cmax [10]: 59.4 ng/g
13 | COc1cc(NC(=O)c2cscn2)ccc1NC(=O)c1ccccc1Cl | 86.8 | 132 | 0.753 | 0.845 | –
14 | O=C(Nc1ccc(NC(=O)c2ccc(F)cc2F)c(Cl)c1)c1ccccn1 | 24.6 | 43.5 | 2.1 | – | EC50 ([2]; cho): Not Active
15 | O=C(Nc1ccc(NC(=O)c2cncs2)c(Cl)c1)c1ccccn1 | 86.7 | 125 | 1.73 | 2.18 | –
16 | O=C(Nc1ccc(NC(=O)c2ccccc2F)c(Cl)c1)c1ccccn1 | 34.5 | 71.6 | 4.39 | 2.38 | –

Row | SMILES | Activity [1] [%] | Activity [3] [%] | EC50 ([4]; read-out: EC50) [µM] | EC50 ([2]; read-out: EC50) [µM] | also measured
17 | O=C(Nc1ccc(NC(=O)c2ccccc2Cl)cc1)c1ccccn1 | 33.6 | 49.6 | 2.26 | 1.61 | –
18 | O=C(Nc1ccc(NC(=O)c2ccccn2)cc1Cl)c1ccccc1 | 37.9 | 74.2 | 0.518 | 0.361 | –
19 | COc1ccccc1C(=O)n1ccc2cc(NC(=O)c3ccccn3)ccc21 | 91.3 | 107 | 1.34 | 1.41 | fold change (FC) [5]: 5.9; fraction unbound [7]: < 0.005
20 | COc1cc(NC(=O)c2ccc(-c3ccccc3)o2)ccc1NC(=O)c1ccccc1Cl | 16.3 | 16.3 | – | – | EC50 ([2]; cho): Not Active; EC50 ([4]; cho): Not Active
21 | O=C(Nc1ccc2c(ccn2C(=O)c2ccccn2)c1)c1ccccc1Cl | 21.1 | 17.6 | – | – | EC50 ([2]; cho): Not Active; EC50 ([4]; cho): Not Active
22 | O=C(Nc1ccc(NC(=O)c2ccc(-c3ccccc3)o2)c(Cl)c1)c1ccccn1 | 24.9 | 45.6 | 3.35 | – | EC50 ([2]; cho): Not Active
23 | COc1cc(NC(=O)C2CCCCC2)ccc1NC(=O)c1ccccc1Cl | 26.9 | 43.2 | 1.52 | 1.12 | –
24 | O=C(Nc1ccc(NC(=O)c2ccccn2)cc1Cl)c1cc(Cl)cc(Cl)c1 | 37.4 | 61 | 2.34 | 2.15 | –
25 | COc1cc(NC(=O)c2nccs2)ccc1NC(=O)c1ccccc1Cl | 77.6 | 134 | 0.377 | 0.627 | fold change (FC) [5]: 32.2; fraction unbound [7]: < 0.005
26 | O=C(Nc1ccc(NC(=O)C2CCCCC2)c(Cl)c1)c1ccccn1 | 59.2 | 106 | 0.592 | 0.426 | –
27 | Cn1c(C(=O)Nc2ccc(NC(=O)c3ccccn3)cc2Cl)cc2ccccc21 | 49.9 | 87.1 | 2.97 | 4.72 | –
28 | O=C(Nc1ccccc1)[C@]12C[C@H]1/C(=N\O)c1ccccc1O2 | – | – | 2.82 | – | –
29 | COc1cc(NC(=O)c2ccccn2)ccc1NC(=O)c1ccccc1Cl | 79.4 | 147 | – | – | INH (Cytochrome P450 3A4): > 30 µM; INH (Cytochrome P450 1A2): > 30 µM; Cmax (Plasma [6]): 265 ng/mL; fold change (FC) [5]: 72; INH (Cytochrome P450 2D6): 12.8 µM; fraction unbound [7]: < 0.005; AUC(0-t) [8]: 938 ng·h/mL; Tmax (in vivo): 60 min; AUC (Plasma [9]): 312 ng·h/g; INH (Cytochrome P450 2C9): 14.3 µM; Cmax [10]: 69.1 ng/g
30 | O=C(Nc1ccc(NC(=O)c2nccs2)c(Cl)c1)c1ccccn1 | 61.5 | 106 | 0.533 | 0.403 | fold change (FC) [5]: 6
31 | COc1cc(NC(=O)c2ccncn2)ccc1NC(=O)c1ccccc1Cl | 77.9 | 133 | 0.894 | 1.33 | –
32 | O=C(Nc1ccc(NC(=O)c2cccs2)c(Cl)c1)c1ccccn1 | 57.8 | 93.8 | 1.13 | 1.04 | –
